# In ChEMBL document CHEMBL5705890, “Antitumor activity of an allosteric inhibitor of centromere-associated protein-E” (Proc Natl Acad Sci U S A, 2010):
# Key:
# [1] = target: Centromere-associated protein E (Homo sapiens, UniProt Q02224, T183A); experiment: Binding affinity to human CENP-E T183A mutant assessed as inhibition constant
# [2] = target: Centromere-associated protein E (Homo sapiens, UniProt Q02224, I182L/T183A); experiment: Binding affinity to human CENP-E I182L/T183A mutant assessed as inhibition constant
# Centromere-associated protein E (Homo sapiens, UniProt Q02224, I182L/T183A), sequence (Q02224 whole entry I182L/T183A): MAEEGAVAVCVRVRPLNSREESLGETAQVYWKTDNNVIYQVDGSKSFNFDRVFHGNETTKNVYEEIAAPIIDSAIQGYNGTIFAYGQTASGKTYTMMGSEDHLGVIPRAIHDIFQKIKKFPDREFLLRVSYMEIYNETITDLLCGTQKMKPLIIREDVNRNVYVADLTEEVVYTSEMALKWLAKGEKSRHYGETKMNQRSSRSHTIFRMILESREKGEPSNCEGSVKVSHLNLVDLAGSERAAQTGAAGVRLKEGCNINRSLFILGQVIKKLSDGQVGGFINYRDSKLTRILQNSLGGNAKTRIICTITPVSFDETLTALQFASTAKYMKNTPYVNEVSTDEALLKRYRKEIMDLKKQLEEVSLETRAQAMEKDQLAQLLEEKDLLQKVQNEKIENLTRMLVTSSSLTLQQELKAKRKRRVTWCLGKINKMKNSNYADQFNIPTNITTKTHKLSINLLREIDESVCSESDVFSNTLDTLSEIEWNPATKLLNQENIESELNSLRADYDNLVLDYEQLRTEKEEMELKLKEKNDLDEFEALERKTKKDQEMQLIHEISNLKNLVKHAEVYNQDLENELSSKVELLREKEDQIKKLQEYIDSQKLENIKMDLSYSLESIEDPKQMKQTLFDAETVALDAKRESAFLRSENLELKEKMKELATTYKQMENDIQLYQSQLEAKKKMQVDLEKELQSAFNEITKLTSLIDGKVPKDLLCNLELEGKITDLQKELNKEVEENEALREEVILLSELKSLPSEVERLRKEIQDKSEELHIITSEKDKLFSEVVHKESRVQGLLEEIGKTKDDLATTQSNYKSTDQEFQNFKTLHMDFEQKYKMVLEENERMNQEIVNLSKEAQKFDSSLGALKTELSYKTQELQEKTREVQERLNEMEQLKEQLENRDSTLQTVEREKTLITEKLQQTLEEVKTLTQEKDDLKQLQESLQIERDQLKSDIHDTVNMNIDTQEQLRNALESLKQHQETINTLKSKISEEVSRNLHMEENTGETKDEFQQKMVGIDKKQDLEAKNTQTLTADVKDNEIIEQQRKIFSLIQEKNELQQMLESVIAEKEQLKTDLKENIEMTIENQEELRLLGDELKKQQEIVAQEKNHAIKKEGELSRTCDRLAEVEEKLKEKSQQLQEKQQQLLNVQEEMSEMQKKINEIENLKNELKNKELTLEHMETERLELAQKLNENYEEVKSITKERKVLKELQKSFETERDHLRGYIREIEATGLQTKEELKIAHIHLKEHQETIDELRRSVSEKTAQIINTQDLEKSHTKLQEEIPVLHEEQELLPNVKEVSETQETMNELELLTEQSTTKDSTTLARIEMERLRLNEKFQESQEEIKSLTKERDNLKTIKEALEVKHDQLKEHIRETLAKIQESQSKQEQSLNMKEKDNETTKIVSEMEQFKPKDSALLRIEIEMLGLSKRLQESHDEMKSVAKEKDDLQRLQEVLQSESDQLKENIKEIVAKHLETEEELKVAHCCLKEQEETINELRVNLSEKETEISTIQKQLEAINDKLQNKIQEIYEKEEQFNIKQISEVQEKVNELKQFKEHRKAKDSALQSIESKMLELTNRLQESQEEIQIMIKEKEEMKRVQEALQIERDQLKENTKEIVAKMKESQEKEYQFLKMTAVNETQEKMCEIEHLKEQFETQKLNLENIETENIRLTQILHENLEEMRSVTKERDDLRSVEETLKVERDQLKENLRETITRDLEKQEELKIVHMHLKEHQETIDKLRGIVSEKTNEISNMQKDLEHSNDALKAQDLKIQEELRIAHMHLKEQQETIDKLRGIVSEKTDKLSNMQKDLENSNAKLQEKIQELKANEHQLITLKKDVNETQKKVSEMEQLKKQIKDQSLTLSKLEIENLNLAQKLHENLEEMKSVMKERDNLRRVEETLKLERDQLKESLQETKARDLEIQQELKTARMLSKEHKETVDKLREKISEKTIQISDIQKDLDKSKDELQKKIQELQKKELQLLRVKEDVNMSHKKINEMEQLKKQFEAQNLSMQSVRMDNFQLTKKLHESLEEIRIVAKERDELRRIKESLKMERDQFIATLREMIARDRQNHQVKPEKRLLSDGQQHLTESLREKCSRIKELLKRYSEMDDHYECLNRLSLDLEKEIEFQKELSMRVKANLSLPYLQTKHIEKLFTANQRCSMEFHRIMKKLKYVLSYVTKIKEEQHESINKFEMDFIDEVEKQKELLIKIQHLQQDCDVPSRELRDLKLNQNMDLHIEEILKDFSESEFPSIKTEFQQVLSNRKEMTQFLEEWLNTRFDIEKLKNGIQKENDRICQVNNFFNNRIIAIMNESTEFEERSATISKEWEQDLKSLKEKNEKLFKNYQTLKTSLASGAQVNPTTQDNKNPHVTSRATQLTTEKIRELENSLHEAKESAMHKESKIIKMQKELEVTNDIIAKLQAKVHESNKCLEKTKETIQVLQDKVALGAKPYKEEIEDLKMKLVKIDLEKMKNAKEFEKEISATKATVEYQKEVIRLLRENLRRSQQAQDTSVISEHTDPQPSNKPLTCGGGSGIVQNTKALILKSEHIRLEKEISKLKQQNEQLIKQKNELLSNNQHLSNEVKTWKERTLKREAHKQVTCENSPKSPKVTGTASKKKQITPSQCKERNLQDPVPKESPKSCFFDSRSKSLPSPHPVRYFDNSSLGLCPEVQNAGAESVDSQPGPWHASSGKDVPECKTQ
# 647-V = experiment: Anticancer activity against human 647-V cells assessed as cell growth inhibition measured after 72 hrs by DAPI staining based analysis; format: functional
# Summary of the method: (§1)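 Cells were seeded and, after 24 h, DNA content was read as T0. Cells were then exposed to varying drug concentrations for a further 72 h (T72). Fixed cells were DAPI-stained and DNA content measured by automated imaging. T72 values were normalized to T0. GI50 is the concentration giving 50% growth inhibition between T0 and Ymax, obtained by curve fitting.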
# A-427 [3] = experiment: Anticancer activity against human A-427 cells assessed as cell growth inhibition measured after 72 hrs by DAPI staining based analysis; format: functional; summary of the method: as §1
# C-4-II = experiment: Anticancer activity against human C-4-II cells assessed as cell growth inhibition measured after 72 hrs by DAPI staining based analysis; format: functional
# Summary of the method: (§2)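 Cells were seeded, and DNA content at 24 h after seeding (T0) was read by imaging of fixed, DAPI-stained cells. Cells were then exposed to a range of drug concentrations for a further 72 h (T72) and DNA content was read again. T72 values were normalized to T0, and GI50 was taken from curve fits as the concentration giving 50% growth inhibition relative to T0 and Ymax.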
# CCF-STTG1 = experiment: Anticancer activity against human CCF-STTG1 cells assessed as cell growth inhibition measured after 72 hrs by DAPI staining based analysis; format: functional; summary of the method: as §2
# HCC 2998 = experiment: Anticancer activity against human HCC 2998 cells assessed as cell growth inhibition measured after 72 hrs by DAPI staining based analysis; format: functional
# Summary of the method: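 Cells seeded, DAPI-stained DNA content of fixed cells read by imaging 24 h after seeding (T0), and again after a further 72 h exposure to a range of drug concentrations (T72). T72 values were normalized to T0. Curve fits gave the concentration producing 50% growth inhibition relative to T0 and Ymax (GI50).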
# HCT-116 = experiment: Anticancer activity against human HCT-116 cells assessed as cell growth inhibition measured after 72 hrs by DAPI staining based analysis; format: functional
# HN5 = experiment: Anticancer activity against human HN5 cells assessed as cell growth inhibition measured after 72 hrs by DAPI staining based analysis; format: functional
# IGROV-1 = experiment: Anticancer activity against human IGROV-1 cells assessed as cell growth inhibition measured after 72 hrs by DAPI staining based analysis; format: functional
# MOLT-16 = experiment: Anticancer activity against human MOLT-16 cells assessed as cell growth inhibition measured after 72 hrs by DAPI staining based analysis; format: functional
# NCI-H358 = experiment: Anticancer activity against human NCI-H358 cells assessed as cell growth inhibition measured after 72 hrs by DAPI staining based analysis; format: functional
# SF-539 = experiment: Anticancer activity against human SF-539 cells assessed as cell growth inhibition measured after 72 hrs by DAPI staining based analysis; format: functional
# SHP77 = experiment: Anticancer activity against human SHP77 cells assessed as cell growth inhibition measured after 72 hrs by DAPI staining based analysis; format: functional
# SK-OV-3 [4] = experiment: Anticancer activity against human SK-OV-3 cells assessed as cell growth inhibition measured after 72 hrs by DAPI staining based analysis; format: functional
# SNU-449 = experiment: Anticancer activity against human SNU-449 cells assessed as cell growth inhibition measured after 72 hrs by DAPI staining based analysis; format: functional
# 786-0 = experiment: Anticancer activity against human 786-0 cells assessed as cell doubling measured for 72 hrs by DAPI staining based analysis; format: functional
# A-427 [5] = experiment: Anticancer activity against human A-427 cells assessed as cell doubling measured for 72 hrs by DAPI staining based analysis; format: functional
# ARH-77 = experiment: Anticancer activity against human ARH-77 cells assessed as cell doubling measured for 72 hrs by DAPI staining based analysis; format: functional
# CAKI-2 = experiment: Anticancer activity against human CAKI-2 cells assessed as cell doubling measured for 72 hrs by DAPI staining based analysis; format: functional
# CHP-212 = experiment: Anticancer activity against human CHP-212 cells assessed as cell doubling measured for 72 hrs by DAPI staining based analysis; format: functional
# COLO-320-HSR = experiment: Anticancer activity against human COLO 320HSR cells assessed as cell doubling measured for 72 hrs by DAPI staining based analysis; format: functional
# CRO-AP2 = experiment: Anticancer activity against human CRO-AP2 cells assessed as cell doubling measured for 72 hrs by DAPI staining based analysis; format: functional
# HepG2 = experiment: Anticancer activity against human HepG2 cells assessed as cell doubling measured for 72 hrs by DAPI staining based analysis; format: functional
# HT-29 [6] = experiment: Anticancer activity against human HT-29 cells assessed as cell doubling measured for 72 hrs by DAPI staining based analysis; format: functional
# HT-3 = experiment: Anticancer activity against human HT-3 cells assessed as cell doubling measured for 72 hrs by DAPI staining based analysis; format: functional
# NCI/ADR-RES = experiment: Anticancer activity against human NCI/ADR-RES cells assessed as cell doubling measured for 72 hrs by DAPI staining based analysis; format: functional
# NCI-H209 = experiment: Anticancer activity against human NCI-H209 cells assessed as cell doubling measured for 72 hrs by DAPI staining based analysis; format: functional
# NCI-H82 = experiment: Anticancer activity against human NCI-H82 cells assessed as cell doubling measured for 72 hrs by DAPI staining based analysis; format: functional
# OVCAR-3 = experiment: Anticancer activity against human OVCAR-3 cells assessed as cell doubling measured for 72 hrs by DAPI staining based analysis; format: functional
# RD = experiment: Anticancer activity against human RD cells assessed as cell doubling measured for 72 hrs by DAPI staining based analysis; format: functional
# [7] = Anticancer activity against human UM-SCC-12 cells assessed as cell doubling measured for 72 hrs by DAPI staining based analysis; format: functional
# SCC-25 = experiment: Anticancer activity against human SCC-25 cells assessed as cell doubling measured for 72 hrs by DAPI staining based analysis; format: functional
# SK-OV-3 [8] = experiment: Anticancer activity against human SK-OV-3 cells assessed as cell doubling measured for 72 hrs by DAPI staining based analysis; format: functional
# NCI-H460 = experiment: Antitumor activity against human NCI-H460 cells in xenograft model assessed as difference between median time to endpoint time of treated versus control group at 125 mg/kg; format: functional
# MCF7 = experiment: Antitumor activity against human MCF7 cells in xenograft model assessed as difference between median time to endpoint time of treated versus control group at 125 mg/kg; format: functional
# MDA-MB-231 = experiment: Antitumor activity against human MDA-MB-231 cells in xenograft model assessed as difference between median time to endpoint time of treated versus control group at 125 mg/kg; format: functional
# HT-29 [9] = experiment: Antitumor activity against human HT-29 cells in xenograft model assessed as tumor growth delay at 125 mg/kg relative to control; format: functional
# [10] = Antitumor activity against human MV-522 cells in xenograft model assessed as tumor growth delay at 125 mg/kg relative to control; format: functional
# Centromere-associated protein E (Homo sapiens, UniProt Q02224, T183A), sequence (Q02224 whole entry T183A): as the sequence (Q02224 whole entry I182L/T183A) above, with L182I counted along it
smiles,measurement,setting,value
CC(C)Oc1ccc(C(=O)N[C@H](CNC(=O)CN(C)C)Cc2ccc(-c3cn4cccc([C@H](C)O)c4n3)cc2)cc1Cl [GSK-923295A],Ki,[1],13 nM
same,Ki,[2],61 nM
same,GI50,647-V,72 nM
same,GI50,A-427 [3],97 nM
same,GI50,C-4-II,46 nM
same,GI50,CCF-STTG1,24 nM
same,GI50,HCC 2998,29 nM
same,GI50,HCT-116,31 nM
same,GI50,HN5,118 nM
same,GI50,IGROV-1,31 nM
same,GI50,MOLT-16,47 nM
same,GI50,NCI-H358,18 nM
same,GI50,SF-539,28 nM
same,GI50,SHP77,86 nM
same,GI50,SK-OV-3 [4],26 nM
same,GI50,SNU-449,236 nM
same,Activity,786-0,2.59
same,Activity,A-427 [5],2.46
same,Activity,ARH-77,1.62
same,Activity,CAKI-2,1.63
same,Activity,CHP-212,1.39
same,Activity,COLO-320-HSR,3.25
same,Activity,CRO-AP2,2.92
same,Activity,HepG2,2.45
same,Activity,HT-29 [6],4.33
same,Activity,HT-3,1.95
same,Activity,NCI/ADR-RES,2.47
same,Activity,NCI-H209,1.12
same,Activity,NCI-H82,2
same,Activity,OVCAR-3,1.56
same,Activity,RD,2.56
same,Activity,[7],1.78
same,Activity,SCC-25,2.99
same,Activity,SK-OV-3 [8],1.72
same,Time,NCI-H460,37.2 days
same,Time,MCF7,15.8 days
same,Time,MDA-MB-231,47.1 days
same,Activity,HT-29 [9],39%
same,Activity,[10],104%
